Columns and labels:
Format in all cases: functional
[1] = biological target: T1, Soluble guanylate cyclase (Homo sapiens) (UniProt Q02153+O75343+P33402+Q02108); test: Ratio of activation of sGC by compound over that of control, in absence of carbon monooxide (basal activity 33+/-3 nmol/min/mg)
[2] = biological target: T1, Soluble guanylate cyclase (Homo sapiens); test: Ratio of activation of sGC by compound over that of control, in presence of carbon monooxide (basal activity 33+/-3 nmol/min/mg in absence of CO)
[3] = biological target: Soluble guanylate cyclase (Homo sapiens, UniProt O75343+P33402+Q02108+Q02153); test: Effect on YC-1 mediated activation of sGC in presence of carbon monoxide
Procedure, shortened: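 Purified sGC from a baculovirus/Sf9 expression system, measured with CO by end-point assay in 4% v/v DMSO across a range of YC-1 concentrations, with and without a fixed level of the test compound. Assays ran 2 min in triplicate, and errors are mean + range/2. EC50 came from a four-parameter logistic fit.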

Soluble guanylate cyclase, sequence (Q02153 whole entry): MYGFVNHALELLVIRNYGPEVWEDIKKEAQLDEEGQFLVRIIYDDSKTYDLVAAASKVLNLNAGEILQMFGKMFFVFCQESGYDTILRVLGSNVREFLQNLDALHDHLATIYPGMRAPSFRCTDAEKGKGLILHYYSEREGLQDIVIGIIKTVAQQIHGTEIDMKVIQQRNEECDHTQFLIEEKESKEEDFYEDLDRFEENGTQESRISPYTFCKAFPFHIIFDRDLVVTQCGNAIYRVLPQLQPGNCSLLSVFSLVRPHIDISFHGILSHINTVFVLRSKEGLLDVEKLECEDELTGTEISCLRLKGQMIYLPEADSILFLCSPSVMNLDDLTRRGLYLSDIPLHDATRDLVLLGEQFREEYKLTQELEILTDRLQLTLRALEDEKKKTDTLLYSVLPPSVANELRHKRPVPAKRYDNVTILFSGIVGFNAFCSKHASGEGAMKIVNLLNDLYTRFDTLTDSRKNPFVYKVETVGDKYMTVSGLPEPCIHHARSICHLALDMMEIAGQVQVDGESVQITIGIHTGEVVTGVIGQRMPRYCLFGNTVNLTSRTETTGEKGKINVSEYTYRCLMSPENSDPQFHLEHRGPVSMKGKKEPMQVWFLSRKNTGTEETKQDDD
Soluble guanylate cyclase, sequence (O75343 whole entry): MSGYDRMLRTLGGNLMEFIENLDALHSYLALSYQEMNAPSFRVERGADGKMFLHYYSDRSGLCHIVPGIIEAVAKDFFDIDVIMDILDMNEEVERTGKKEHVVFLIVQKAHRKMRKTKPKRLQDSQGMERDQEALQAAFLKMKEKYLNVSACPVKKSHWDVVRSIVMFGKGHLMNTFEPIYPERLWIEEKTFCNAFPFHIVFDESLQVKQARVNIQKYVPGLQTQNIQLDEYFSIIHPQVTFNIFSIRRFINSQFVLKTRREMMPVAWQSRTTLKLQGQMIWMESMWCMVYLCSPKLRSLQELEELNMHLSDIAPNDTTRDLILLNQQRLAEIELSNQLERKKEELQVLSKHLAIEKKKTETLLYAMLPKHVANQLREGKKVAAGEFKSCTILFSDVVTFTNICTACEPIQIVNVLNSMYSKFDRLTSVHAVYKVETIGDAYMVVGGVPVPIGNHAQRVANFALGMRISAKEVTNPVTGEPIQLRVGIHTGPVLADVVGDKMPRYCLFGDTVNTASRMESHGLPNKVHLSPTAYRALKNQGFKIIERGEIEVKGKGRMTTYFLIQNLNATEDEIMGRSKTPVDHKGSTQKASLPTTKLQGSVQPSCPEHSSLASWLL
Soluble guanylate cyclase, sequence (P33402 whole entry): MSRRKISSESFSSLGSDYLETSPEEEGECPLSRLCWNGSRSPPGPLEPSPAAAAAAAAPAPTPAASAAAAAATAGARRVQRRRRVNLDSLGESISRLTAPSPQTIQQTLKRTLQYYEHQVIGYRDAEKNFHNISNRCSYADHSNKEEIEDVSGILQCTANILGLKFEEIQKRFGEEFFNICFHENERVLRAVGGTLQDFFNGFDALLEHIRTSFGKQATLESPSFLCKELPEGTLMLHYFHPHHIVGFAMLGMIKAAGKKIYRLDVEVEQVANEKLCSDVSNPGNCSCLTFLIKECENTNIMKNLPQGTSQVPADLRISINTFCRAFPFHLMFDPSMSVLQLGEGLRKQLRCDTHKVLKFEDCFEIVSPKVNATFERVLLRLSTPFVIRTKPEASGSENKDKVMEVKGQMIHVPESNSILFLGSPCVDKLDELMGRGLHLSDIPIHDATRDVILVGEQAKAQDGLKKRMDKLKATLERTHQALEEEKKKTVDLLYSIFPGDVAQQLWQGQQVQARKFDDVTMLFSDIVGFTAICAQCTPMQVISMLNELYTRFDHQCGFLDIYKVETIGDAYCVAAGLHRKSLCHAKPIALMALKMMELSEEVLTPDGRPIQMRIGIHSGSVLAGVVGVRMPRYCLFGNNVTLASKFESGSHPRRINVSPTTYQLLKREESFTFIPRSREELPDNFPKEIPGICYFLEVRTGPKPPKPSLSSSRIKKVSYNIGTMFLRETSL
Soluble guanylate cyclase, sequence (Q02108 whole entry): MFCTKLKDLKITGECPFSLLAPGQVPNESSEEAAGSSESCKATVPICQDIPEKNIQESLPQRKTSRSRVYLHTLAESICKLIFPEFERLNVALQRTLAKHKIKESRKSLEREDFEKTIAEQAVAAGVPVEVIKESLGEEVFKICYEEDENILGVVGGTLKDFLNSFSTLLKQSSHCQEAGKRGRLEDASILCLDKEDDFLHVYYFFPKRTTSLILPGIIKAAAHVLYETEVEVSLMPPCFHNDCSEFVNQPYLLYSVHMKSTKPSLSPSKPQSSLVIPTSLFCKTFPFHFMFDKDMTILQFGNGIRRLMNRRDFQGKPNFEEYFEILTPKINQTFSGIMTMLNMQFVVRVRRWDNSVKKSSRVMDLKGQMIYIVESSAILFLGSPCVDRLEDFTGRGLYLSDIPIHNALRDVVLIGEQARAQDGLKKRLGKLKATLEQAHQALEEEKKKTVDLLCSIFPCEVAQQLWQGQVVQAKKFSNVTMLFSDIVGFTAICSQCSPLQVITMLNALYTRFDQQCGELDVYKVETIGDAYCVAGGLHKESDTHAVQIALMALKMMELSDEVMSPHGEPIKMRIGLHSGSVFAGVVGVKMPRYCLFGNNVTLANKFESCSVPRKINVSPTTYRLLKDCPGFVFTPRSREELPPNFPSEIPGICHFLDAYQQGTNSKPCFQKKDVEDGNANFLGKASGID

Row | Activity [1] | Activity [2] | EC50 [3] [µM] | Structure (SMILES)
1 | 4.7 | 20.3 |  | [N-]=[N+]=Nc1ccc(Cn2nc(-c3ccc(CO)o3)c3ccccc32)cc1
2 | 3.4 | 29 | 21.9 | [N-]=[N+]=Nc1ccc2c(-c3ccc(CO)o3)nn(Cc3ccccc3)c2c1
3 | 1.7 | 4.4 |  | [N-]=[N+]=Nc1ccc2c(c1)c(-c1ccc(CO)o1)nn2Cc1ccccc1
4 | 2 | 7.1 |  | [N-]=[N+]=Nc1cccc(Cn2nc(-c3ccc(CO)o3)c3ccccc32)c1
5 | 9.2 | 139 |  | OCc1ccc(-c2nn(Cc3ccccc3)c3ccccc23)o1

— ChEMBL document CHEMBL1138113, “The design and synthesis of YC-1 analogues as probes for soluble guanylate cyclase” (Bioorg Med Chem Lett, 2006)
